# Measured values: ChEMBL document CHEMBL1134622, “Piperazine-based CCR5 antagonists as HIV-1 inhibitors. II. Discovery of 1-[(2,4-dimethyl-3-pyridinyl)carbonyl]-4- methyl-4-[3(S)-methyl-4-[1(S)-[4-(trifluoromethyl)phenyl]ethyl]-1-piperazinyl]- piperidine N1-oxide (Sch-350634), an orally bioavailable, potent CCR5 antagonist” (J Med Chem, 2001)
# Tests used:
# Canis familiaris [1] = test: Area under concentration curve in Beagle dogs after iv administration (0-24 hr); type: ADME, organism-based, Canis lupus familiaris; parameters: time < 24 hr, route intravenous; conditions: dog, in vivo
# Procedure, shortened: (§1)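 Beagle dogs and cynomolgus monkeys. IV dose 1 mg/kg. Oral dose 3 mg/kg in dog, 10 mg/kg in monkey. Plasma sampled over 0-24 h. […] Bioavailability is dose-corrected from oral vs iv AUC.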
# Cynomolgus monkey [2] = test: Area under concentration curve in cynomolgus monkey after iv administration; type: ADME, organism-based, Macaca fascicularis; conditions: in vivo; procedure, shortened: as §1
# Cynomolgus monkey [3] = test: Area under concentration curve in cynomolgus monkey after oral administration; type: ADME, organism-based, Macaca fascicularis; conditions: in vivo; procedure, shortened: as §1
# [4] = Plasma concentration after 6 hours of oral administration in rat; type: ADME, organism-based; conditions: read-out: C6h
# [5] = Bioavailability in dog after oral administration.; type: ADME, organism-based, Canis lupus familiaris; conditions: in vivo, read-out: BA; procedure, shortened: as §1
# [6] = Bioavailability in monkey after oral administration.; type: ADME, organism-based; conditions: simiiformes, in vivo, read-out: BA; procedure, shortened: as §1
# [7] = Half life determined after iv administration to dog; type: ADME, organism-based, Canis lupus familiaris; conditions: in vivo; procedure, shortened: as §1
# [8] = Maximum plasma concentration after oral administration in dog; type: ADME, organism-based, Canis lupus familiaris; parameters: route oral; procedure, shortened: as §1
# [9] = Maximum plasma concentration after oral administration in monkey; type: ADME, organism-based; parameters: route oral; conditions: simiiformes; procedure, shortened: as §1
# [10] = Time required for the maximum plasma concentration in rat.; type: ADME, organism-based
# Rattus norvegicus = test: Pharmacokinetic characterization measured on oral blood levels in rat at 10 mg/kg (0-6 hr); type: ADME, organism-based; parameters: time < 6 hr, dose 10 mg/kg, route oral; conditions: in vivo
# Procedure, shortened: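 Rats given compound orally at 10 mg/kg. Plasma concentrations followed over 6 h. Blood levels expressed as AUC (0-6 h) of the concentration-time plot, in ng/mL h.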
# [11] = target: T1, C-C chemokine receptor type 5 (Homo sapiens, UniProt P51681); test: Binding affinity at C-C chemokine receptor type 5
# Procedure, shortened: (§2)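 CCR5 Ki in nM. Standard error 10%; assay-to-assay variability 2-3-fold.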
# [12] = target: T2, Muscarinic acetylcholine receptor M2 (Homo sapiens, UniProt P08172); test: Binding affinity against muscarinic acetylcholine receptor M2
# T2 sequence (P08172 whole entry): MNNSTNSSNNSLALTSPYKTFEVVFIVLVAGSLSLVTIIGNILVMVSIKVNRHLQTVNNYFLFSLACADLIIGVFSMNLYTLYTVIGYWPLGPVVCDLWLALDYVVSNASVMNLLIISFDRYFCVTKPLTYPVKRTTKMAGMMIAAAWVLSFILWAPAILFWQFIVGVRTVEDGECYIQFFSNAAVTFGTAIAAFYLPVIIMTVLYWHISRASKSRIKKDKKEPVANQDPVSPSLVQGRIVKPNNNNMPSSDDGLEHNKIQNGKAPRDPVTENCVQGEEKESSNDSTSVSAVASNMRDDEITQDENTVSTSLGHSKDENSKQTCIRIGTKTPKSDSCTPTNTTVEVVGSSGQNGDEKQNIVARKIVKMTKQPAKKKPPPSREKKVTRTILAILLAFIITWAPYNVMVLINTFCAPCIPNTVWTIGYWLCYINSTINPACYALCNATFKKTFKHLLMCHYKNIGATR
# U-87 MG [13] = test: Inhibition of the entry of HIV-1 reporter virus (ADA) into U-87 cells; type: functional, cell-based, U-87MG ATCC; conditions: Homo sapiens
# Procedure, shortened: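 Single-cycle infectivity assay in U-87 cells with HIV-1 reporter virus (ADA). IC50 is the concentration giving 50% inhibition of viral entry. 95% confidence limit within 1 log; intra-assay variation under 0.5 log.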
# [14] = Half life determined after iv administration to monkey; type: ADME, organism-based; conditions: simiiformes, in vivo; procedure, shortened: as §1
# Canis familiaris [15] = test: Area under concentration curve in Beagle dogs after oral administration (0-24 hr); type: ADME, organism-based, Canis lupus familiaris; parameters: time < 24 hr, route oral; conditions: dog, in vivo; procedure, shortened: as §1
# [16] = target: T1, C-C chemokine receptor type 5; test: Binding affinity towards C-C chemokine receptor type 5; procedure, shortened: as §2
# U-87 MG [17] = test: Inhibition of the entry of HIV-1 reporter virus (JrF1) into U-87 cells; type: functional, cell-based, U-87MG ATCC; conditions: Homo sapiens
# Procedure, shortened: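 Entry of HIV-1 reporter virus (JrFl) into U-87 cells. IC50 is the concentration inhibiting entry by 50%. 95% confidence limit within 1 log; intra-assay variation under 0.5 log.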
# [18] = Time required for the maximum plasma concentration in rat blood levels at 10 mg/kg; type: ADME, organism-based; parameters: dose 10 mg/kg
# [19] = Plasma concentration after 0 hours of intravenous administration in dog; type: ADME, organism-based, Canis lupus familiaris; conditions: read-out: Co; procedure, shortened: as §1
# [20] = Plasma concentration after 0 hours of intravenous administration in cunomolgus monkey; type: ADME, organism-based, Macaca fascicularis; conditions: cynomolgus monkey; procedure, shortened: as §1
# [21] = target: T1, C-C chemokine receptor type 5; test: Inhibitory activity against C-C chemokine receptor type 5; procedure, shortened: as §2
# T1 sequence (P51681 whole entry): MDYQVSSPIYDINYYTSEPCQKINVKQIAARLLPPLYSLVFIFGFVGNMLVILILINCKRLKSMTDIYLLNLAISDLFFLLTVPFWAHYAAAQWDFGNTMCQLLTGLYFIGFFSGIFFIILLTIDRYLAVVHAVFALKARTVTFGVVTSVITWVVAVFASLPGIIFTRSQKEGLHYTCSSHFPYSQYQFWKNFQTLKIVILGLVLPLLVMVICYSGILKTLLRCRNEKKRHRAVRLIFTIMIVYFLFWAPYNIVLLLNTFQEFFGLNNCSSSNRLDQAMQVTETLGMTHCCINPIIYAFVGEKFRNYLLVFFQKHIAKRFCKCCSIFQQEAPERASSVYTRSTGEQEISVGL
SMILES,AUC (Rattus norvegicus),IC50 (U-87 MG [13]),Ki [16],further results
Cc1cccc(C)c1C(=O)N1CCC(C)(N2CCN(Cc3ccc(I)cc3)[C@@H](C)C2)CC1,–,–,8 nM,IC50 (U-87 MG [17]): 2.7 nM
Cc1cccc(C)c1C(=O)N1CCC(N2CCN([C@@H](C)c3ccc(I)cc3)[C@@H](C)C2)CC1,–,–,20 nM,IC50 (U-87 MG [17]): 7 nM
Cc1cccc(O)c1C(=O)N1CCC(C)(N2CCN([C@@H](C)c3ccc(S(C)(=O)=O)cc3)[C@@H](C)C2)CC1,384 ng·h/mL,4 nM,15 nM,–
Cc1cccc(C)c1C(=O)N1CCC(N2CCN([C@@H](C)c3ccc(Br)cc3)[C@@H](C)C2)CC1,–,–,23 nM,IC50 [21]: 6 nM
Cc1cccc(C)c1C(=O)N1CCC(C)(N2CCN([C@@H](C)c3ccc(S(C)(=O)=O)cc3)[C@@H](C)C2)CC1,–,0.5 nM,3 nM,–
C[C@H]1CN(C2(C)CCN(C(=O)c3c(N)cccc3Cl)CC2)CCN1[C@@H](C)c1ccc(S(C)(=O)=O)cc1,447 ng·h/mL,0.8 nM,5 nM,–
Cc1cccc(C)c1C(=O)N1CCC(N2CCN(Cc3ccc(I)cc3)CC2)CC1,–,–,440 nM,–
C[C@H]1CN(C2(C)CCN(C(=O)c3c(N)cccc3Cl)CC2)CCN1[C@@H](C)c1ccc(I)cc1,1980 ng·h/mL,2 nM,12 nM,–
Cc1cccc(C)c1C(=O)N1CCC(N2CCN(Cc3ccc(I)cc3)[C@@H](C)C2)CC1,–,–,30 nM,–
Cc1cccc(O)c1C(=O)N1CCC(C)(N2CCN([C@@H](C)c3ccc(C(F)(F)F)cc3)[C@@H](C)C2)CC1,2540 ng·h/mL,3.2 nM,5 nM,–
Cc1cccc(C)c1C(=O)N1CCC(C)(N2CCN(Cc3ccc(I)cc3)CC2)CC1,–,–,62 nM,–

# Further lines, with some results ahead:
AUC (Rattus norvegicus),IC50 (U-87 MG [13]),Ki [16],SMILES,further results
9240 ng·h/mL,1 nM,–,Cc1cc[n+]([O-])c(C)c1C(=O)N1CCC(C)(N2CCN([C@@H](C)c3ccc(C(F)(F)F)cc3)[C@@H](C)C2)CC1,AUC (Canis familiaris [1]): 3240 ng·h/mL; AUC (Cynomolgus monkey [2]): 2610 ng·h/mL; AUC (Cynomolgus monkey [3]): 15400 ng·h/mL; concentration at 6 h [4]: 1300 ng/mL; bioavailability [5]: 65%; bioavailability [6]: 59%; half-life [7]: 6 h; Cmax [8]: 690 ng/mL; Cmax [9]: 1420 ng/mL; Tmax [10]: 2.5 h; Ki [11]: 7 nM; Ki [12]: 250 nM; half-life [14]: 4 h; AUC (Canis familiaris [15]): 6290 ng·h/mL
822 ng·h/mL,1 nM,5 nM,Cc1cccc(C)c1C(=O)N1CCC(C)(N2CCN([C@@H](C)c3ccc(I)cc3)[C@@H](C)C2)CC1,–
2810 ng·h/mL,1 nM,7 nM,Cc1cccc(O)c1C(=O)N1CCC(C)(N2CCN([C@@H](C)c3ccc(I)cc3)[C@@H](C)C2)CC1,–
3900 ng·h/mL,0.5 nM,–,Cc1ccnc(C)c1C(=O)N1CCC(C)(N2CCN([C@@H](C)c3ccc(C(F)(F)F)cc3)[C@@H](C)C2)CC1,AUC (Canis familiaris [1]): 1610 ng·h/mL; AUC (Cynomolgus monkey [2]): 996 ng·h/mL; AUC (Cynomolgus monkey [3]): 2740 ng·h/mL; bioavailability [5]: 33%; bioavailability [6]: 27.5%; Cmax [8]: 226 ng/mL; Cmax [9]: 281 ng/mL; Tmax [18]: 1.5 h; Ki [11]: 2.3 nM; Ki [12]: 2500 nM; concentration at 0 h [19]: 346 ng/mL; C0 at 0 h [20]: 390 ng/mL; AUC (Canis familiaris [15]): 1580 ng·h/mL
922 ng·h/mL,0.4 nM,1 nM,Cc1cccc(C)c1C(=O)N1CCC(C)(N2CCN([C@@H](C)c3ccc(C(F)(F)F)cc3)[C@@H](C)C2)CC1,–
–,–,275 nM,Cc1cccc(C)c1C(=O)N1CCC(N2CCN([C@@H](C)c3ccccc3)[C@@H](C)C2)CC1,–
1870 ng·h/mL,1.2 nM,5 nM,C[C@H]1CN(C2(C)CCN(C(=O)c3c(N)cccc3Cl)CC2)CCN1[C@@H](C)c1ccc(C(F)(F)F)cc1,–
